Hits are enriched below; roughly 4.3% of the tested compounds scored in any of these assays.
UBC13 inh = UBC13 polyubiquitin chain formation inhibitors, primary screen, biochemical, TR-FRET, uHTS. Ubiquitin-conjugating enzyme E2 N (Homo sapiens), P61088. AID 485273, 2010. inhibition, % at 20 µM. 330,000 tested, 0.47% active; in the data active means inhibition above about 45%, passing the limit was not always enough; inconclusive means no clear call, values can overlap the other calls
Target sequence (P61088 whole entry, looked up): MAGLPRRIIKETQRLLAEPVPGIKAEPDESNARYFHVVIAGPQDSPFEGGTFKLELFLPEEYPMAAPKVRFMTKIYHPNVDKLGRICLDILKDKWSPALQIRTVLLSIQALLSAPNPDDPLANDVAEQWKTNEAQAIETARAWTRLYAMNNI
UBC9 SUMO inh = inhibitors of in vitro SUMOylation cascade, primary screen, biochemical, HTRF, uHTS; SUMO-conjugating enzyme UBC9 (Homo sapiens), P63279; HTRF SUMOylation assay, SAE1/SAE2 + UBC9; inhibition, % at 35 µM; 290,000 tested, 0.36% active; in the data active means inhibition above about 50%, passing the limit was not always enough; inconclusive means no clear call, values can overlap the other calls
Target sequence (P63279 whole entry, looked up): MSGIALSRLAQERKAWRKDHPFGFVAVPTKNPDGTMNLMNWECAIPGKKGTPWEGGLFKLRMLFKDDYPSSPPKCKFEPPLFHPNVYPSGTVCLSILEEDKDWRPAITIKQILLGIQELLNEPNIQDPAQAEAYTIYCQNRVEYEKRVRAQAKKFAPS
Rin1-Abl PPI inh = inhibitors of Rin1-Abl protein binding, primary screen, biochemical, TR-FRET; 360,000 tested, 0.4% active; inhibition, % at 7.35 µM; Tyrosine-protein kinase ABL1 (Homo sapiens) + Ras and Rab interactor 1 (Homo sapiens), …; in the data active means inhibition above about 5%, passing the limit was not always enough
ALR inh = inhibitors of human ALR sulfhydryl oxidase, primary screen, biochemical, H2O2 detection, HRP-luminol luminescence, single point; FAD-linked sulfhydryl oxidase ALR (Homo sapiens), P55789; purified ALR, DTT oxidation; inhibition, % (concentration not given with the values); 290,000 tested, 3.8% active; AID 485317, 2010;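 active means mean replicate inhibition above about 79%, with every replicate also reaching it, limit read from the data; inconclusive means only one of the two criteria met; inactive means mean below limit and not every replicate reaching it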
Target sequence (P55789 whole entry, looked up): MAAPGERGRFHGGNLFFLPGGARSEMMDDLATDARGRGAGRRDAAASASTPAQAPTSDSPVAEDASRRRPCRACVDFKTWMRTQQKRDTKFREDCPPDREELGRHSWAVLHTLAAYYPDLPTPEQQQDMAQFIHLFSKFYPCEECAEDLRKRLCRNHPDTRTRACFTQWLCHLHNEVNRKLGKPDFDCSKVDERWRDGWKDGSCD
RBBP9 inh = human RBBP9 inhibitors, primary screen, biochemical, fluorescence polarization, FP-Rh probe, HTS; recombinant RBBP9; inhibition, % at 7.94 µM; 220,000 tested, 0.2% active; AID 1515, 2009;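 active means inhibition above the campaign mean of all tested compounds plus 3 SD, cut at about 14% in these data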
Target sequence (O75884 whole entry, looked up): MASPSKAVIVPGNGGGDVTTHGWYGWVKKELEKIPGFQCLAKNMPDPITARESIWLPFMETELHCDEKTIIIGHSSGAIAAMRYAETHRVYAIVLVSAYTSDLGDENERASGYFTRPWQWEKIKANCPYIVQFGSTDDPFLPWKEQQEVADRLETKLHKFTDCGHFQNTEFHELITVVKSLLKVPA
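System: RBBP9 protein | Quantity: 2.5 µM RBBP9 dispensing solution, before mixing | Reagent: FP-Rh probe, 375 nM dispensing solution | Timing: Enzyme-compound preincubation 30 min, then probe labeling 45 min, 25 °C | Measured by: Fluorescence polarization | Read-out: % inhibition | Replication: One well per compound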
PREPL inh = PREPL enzyme inhibitors, primary screen, biochemical, fluorescence polarization. Prolyl endopeptidase-like (Homo sapiens), Q4J6C6. recombinant PREPL, fluorescence polarization activity-based probe. inhibition, % at 5.96 µM. 320,000 tested, 0.68% active; in the data active means inhibition above about 43%
Of the large screens only hits and unclear results are named; the others gave an inactive call.

CS(=O)(=O)Nc1ccc(C(=O)Nc2ccc(S(=O)(=O)N3CCCC3)cc2)cc1	none
Cc1cc(C(=O)COC(=O)C23CC4CC(CC(O)(C4)C2)C3)c(C)n1C	none (no result: UBC9 SUMO inh, RBBP9 inh)
Cc1ccc(NC(=O)CSCC(=O)NCc2cccc(C(F)(F)F)c2)cc1	none (no result: UBC9 SUMO inh, RBBP9 inh)
CC(NC(=O)C(=O)N1CCOCC1)C(c1cccs1)N1CCN(c2ccc(F)cc2)CC1 (stereo unspecified)	ALR inh 98 (no result: RBBP9 inh)
S=C(c1ccc(N2CCOCC2)cc1)N1CCCCC1	ALR inh 87
COc1ccccc1-c1nc(C#N)c(N2CCCCCC2)o1	none
COc1cccc(-c2c(-c3cc(OC)cc(OC)c3)n(C)c3ccc(-c4cnc(N5CCOCC5)nc4)cc23)c1	none (no result: UBC9 SUMO inh, RBBP9 inh)
Cc1ccc(C(=O)CSc2nc(N)cc(=O)[nH]2)cc1	ALR inh 99
CC1CCC(NCCNC(=O)c2ccco2)CC1 (stereo unspecified)	none (no result: RBBP9 inh)
O=C(CCN1CCCCCC1)c1ccccc1	ALR inh 90.7, RBBP9 inh 17.6
CCOc1nc(C)cc(C)c1S(=O)(=O)c1cccc(Cl)c1	none (no result: RBBP9 inh)
Cc1ccc2nc(NCCO)nc(-c3ccccc3)c2c1	ALR inh 98.1
NCCC(=O)N1c2ccccc2Sc2ccccc21	none (no result: RBBP9 inh)
CC/C(=N\Nc1ccnc2cc(Cl)ccc12)c1ccc(O)cc1	ALR inh 96 (no result: RBBP9 inh)
CN(C)C=NC1=NN(c2cccc(C(F)(F)F)c2)CC1	ALR inh 95
COC(=O)c1ccsc1NS(=O)(=O)c1ccccc1	ALR inh 80.5 (no result: RBBP9 inh)
CSc1nc2cc(C)nn2c(-c2ccccc2)c1C#N	none (no result: ALR inh)
CCC(CC)C(=O)N1CCN(c2ccccc2)CC1	ALR inh 98
Cc1cccc(CNC(=O)C2CCC(=O)N(C3CC3)C2)c1 (stereo unspecified)	none (no result: RBBP9 inh)
CCn1c(=O)c([N+](=O)[O-])c(Cl)c2ccccc21	none
CCN(CCO)c1nc(SC)nc2c1sc1nc(-c3ccco3)c3c(c12)CCC3	ALR inh 97
O=C(CN1C(=O)CCC1=O)NNc1ccc2ccccc2c1	ALR inh 98.4
C#CCN(C[C@H]1[C@H](OC(=O)NCc2ccccc2F)[C@H](OC(=O)NCc2ccccc2F)C[C@@H](C(=O)OC)[C@H]1C(=O)OC)S(=O)(=O)c1ccc(C)cc1	none (no result: UBC13 inh, UBC9 SUMO inh, ALR inh, RBBP9 inh, PREPL inh)
CC1C(=O)C(C)C(c2ccccc2F)NC1c1ccccc1F (stereo unspecified)	none (no result: RBBP9 inh)
COCCNC(=O)C1(C)CCN(Cc2ccc(C(C)C)cc2)C1 (stereo unspecified)	none (no result: UBC13 inh, UBC9 SUMO inh, ALR inh, RBBP9 inh, PREPL inh)
CCOC(=O)c1sc2nc(N3CCOCC3)c3c(c2c1N)CC(C)(C)N(C)C3	none
C#CCOCCOCCOCCNc1nc(N2CCN(C(=O)[C@H](CCCCN)n3cc([C@@H](N)C(C)CC)nn3)CC2)nc(N2CCN(C(=O)[C@H](CCCCN)n3cc([C@@H](N)CO)nn3)CC2)n1 (stereo partly specified)	UBC13 inh 46 (no result: Rin1-Abl PPI inh)
Cc1ccc(NNC(=O)c2ccno2)cc1Cl	ALR inh 98.5
COc1ccc(-c2noc(CSc3nc(N)c(-c4ccccc4)c(=O)[nH]3)n2)cc1OC	ALR inh 100
CCOc1ccc(S(=O)(=O)Nc2nc3ccccc3nc2Cl)cc1	ALR inh 88 (no result: RBBP9 inh)
COc1ccc(C(=O)Nc2cc(C(C)=O)c(C)oc2=O)cc1	ALR inh 92
CN(C)c1ccc(/C=N/NC(=O)c2ccccn2)cc1	ALR inh 87
CCOc1ccc(CCNC(=O)C2CCN(c3nnc(-n4cccc4)s3)CC2)cc1	none
CCN1CCN(C(=O)Nc2ccc(Cc3ccc(NC(=O)N4CCN(CC)CC4)cc3)cc2)CC1	ALR inh 99
Cn1c(-c2ccc(F)cc2)cnc1NCc1cccc(F)c1	none (no result: ALR inh)
OC(c1ccc(F)c(F)c1)c1nc(-c2cccc3cccnc23)cs1 (stereo unspecified)	none (no result: UBC13 inh, UBC9 SUMO inh, ALR inh, RBBP9 inh, PREPL inh)
COc1ccc(C(=O)NNC2=CC(=O)CC(C)(C)C2)cc1	none
Cc1ccc2c(c1)-n1c(nc3cc(Cl)ccc3c1=O)C(Cc1ccccc1)NC2=O (stereo unspecified)	none (no result: UBC9 SUMO inh, Rin1-Abl PPI inh, RBBP9 inh)
O=C(NNC(=O)c1ccccc1O)c1ccc(Cl)c(S(=O)(=O)N2CCCCC2)c1	ALR inh 97 (no result: UBC9 SUMO inh, RBBP9 inh)
COc1cc2c(cc1OC)C(c1cccs1)N(C(=O)c1ccc(S(=O)(=O)N(C)C)cc1)CC2 (stereo unspecified)	none
c1cncc(Nc2nc(-c3cccs3)cs2)c1	ALR inh 96
COc1cccc(/C=N/n2c(-c3n[nH]c4c3CCC4)n[nH]c2=S)c1O	ALR inh 97
COc1ccc(CCNC(=O)CSc2ncc(C(=O)Nc3ccccc3)c(=O)n2C)cc1	none (no result: UBC9 SUMO inh, RBBP9 inh)
Cc1ccc(S(=O)(=O)Nc2cccc(-c3ccc(N4CCCCCC4)nn3)c2)cc1	none (no result: RBBP9 inh)
Cc1nnc2sc(SCC(=O)Nc3ccc(Cl)cc3)nn2c1=O	ALR inh 93.0
Nc1cc(=O)[nH]c(SCC(=O)c2ccc(F)cc2)n1	ALR inh 98 (no result: RBBP9 inh)
CSC[C@H]1CN(CCc2ccccc2)C(=O)[C@@H]1CC(=O)Nc1ccccc1	none (no result: UBC13 inh, UBC9 SUMO inh, ALR inh, RBBP9 inh, PREPL inh)
CCCN1CCN(CCCNC(=O)c2ccc3c(Cl)c4c(nc3c2)CCCC4)CC1	none (no result: RBBP9 inh)
COc1cc(/C=C2/C(=N)N3N=C(CC(=O)N4CCOCC4)SC3=NC2=O)ccc1OC(C)c1ccccc1 (stereo unspecified)	none (no result: RBBP9 inh)
Fc1ccc2c(c1)C1OCCCC1C(c1ccccc1)N2 (stereo unspecified)	ALR inh 88 (no result: RBBP9 inh)
O=C1Nc2ccc(S(=O)(=O)NCc3ccccn3)c3cccc1c23	none (no result: ALR inh, PREPL inh)
Cc1ccc(C)c(S(=O)(=O)Nc2ccc(O)c(Sc3ncn[nH]3)c2)c1	ALR inh 99
S=C(NCCSCc1ccc(Cl)cc1)Nc1ccccc1	none
CC(C)NC(=O)N(C)C[C@H]1Oc2ccc(NC(=O)C3CC3)cc2C(=O)N([C@H](C)CO)C[C@@H]1C	none (no result: UBC9 SUMO inh, RBBP9 inh)
Nc1ccc(-c2nc3cc(N)ccc3s2)cc1	UBC9 SUMO inh inconclusive, ALR inh 99
CSc1ncnc2c1ncn2CCCNCCCN1CCCC1=O	none (no result: UBC13 inh, UBC9 SUMO inh, ALR inh, RBBP9 inh, PREPL inh)
COc1ccc2cc(S(=O)(=O)n3cnc(C)c3)ccc2c1	ALR inh 98.4
CC1CCCC/C1=N\NC(=S)Nc1cccnc1 (stereo unspecified)	ALR inh 98
COc1ccc(NC2CCCCC2NS(=O)(=O)c2ccc(C)cc2)cc1 (stereo unspecified)	ALR inh 87 (no result: RBBP9 inh)
S=C(c1ccc(Br)cc1)N1CCCC1	none (no result: RBBP9 inh)
COc1cccc(-c2nc(CS(=O)(=O)CC(=O)NCCCc3ccccc3)c(C)o2)c1	none (no result: RBBP9 inh)
C#CCOCCOCCOCCNc1nc(N2CCN(C(=O)[C@H](CCCCN)n3cc([C@@H](N)CO)nn3)CC2)nc(N2CCN(C(=O)[C@H](Cc3ccc(O)cc3)n3cc([C@@H](N)CC(C)C)nn3)CC2)n1	none (no result: ALR inh)
O=C1NC(=O)/C(=C\c2ccc(Sc3ccc(Cl)cc3)o2)N1	ALR inh 90
COc1ccc(/C=N/Nc2nc(-c3cccnc3)nc3ccccc23)cc1OC	none (no result: ALR inh)
Cc1ccc2nc(NCc3ccccc3)[nH]c2c1	ALR inh 99 (no result: UBC13 inh)
Cc1ccc(C(=O)N/C(=C/c2ccc(N(C)C)cc2)C(=O)NCC2CCCO2)cc1 (stereo unspecified)	ALR inh 86.8 (no result: RBBP9 inh)
